# From paper PMC10524360 (Cell chemical biology, 2023)
# Entries after “also recorded” stand apart in the source; their conditions may differ. Residues, ends and D or L forms follow the SMILES beside them. *: point of attachment. Cbz = O=C(OCc1ccccc1)*; CH2F = FC*
# Tests used:
# H460^C Cas9 cells [1] = experiment: cell death; format: cell-based, human; conditions: for effect on cell death induced by co-treatment of FSEN1 and RSL3: H460^C Cas9, 5 μM RSL3 + 1 μM FSEN1, Z-VAD 10 μM, Nec1s 1 μM; for effect on cell death induced by co-treatment of FSEN1 and RSL3 / effect on cell death induced by DHA and FSEN1 together: Fer-1 2 μM, DFO 100 μM, idebenone 10 μM, tocopherol 10 μM; for minimal dose that achieves maximal synergy for inducing ferroptosis: checkerboard FSEN1 (0–15 μM) x RSL3 (0–15 μM)
# Method in brief: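 H460C Cas9 cells get dose series of RSL3 or DHA with vehicle or 1 μM FSEN1, plus ferroptosis inhibitors where indicated (Fer-1 2 μM, DFO 100 μM, idebenone 10 μM, tocopherol 10 μM). Dead cells are stained with SYTOX Green and imaged on IncuCyte over 24 hr. Lethal fraction is dead/total cells, and its AUC is fit against concentration (variable slope) for EC50. Mean ± SEM, 2–3 biological replicates.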
# H460^C GPX4^KO cells = experiment: cell death; format: cell-based, human
# Method in brief: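 Cells were seeded in triplicate at 1000–1500 cells/well (384-well) 24 h before treatment. Test compound was added in medium with 30 nM SYTOX Green, and the plates were imaged (IncuCyte, 37°C, 5% CO2) every 1.5 or 3 h over 24 h. Lethal fraction = SYTOX+/(SYTOX+ plus mCherry+) objects; AUC averaged over three biological replicates; EC50 from a variable-slope fit.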
# H460^C FSP1^KO cells = experiment: cell death; format: cell-based, human; conditions: for cell death, single agent: 24 h library screen, 40 μM compounds
# Method in brief: (§1)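 H460C knockout cells (mFSP1-overexpressing where stated) were seeded at 1500 cells/well in 384-well plates 24 h before treatment. Drug-containing medium with 30 nM SYTOX Green was added and cells were imaged in an IncuCyte at 37°C, 5% CO2 every 4 h for 24 h. Lethal fraction = SYTOX+/(SYTOX+ plus mCherry+) objects; AUC was fitted to a variable-slope curve for EC50.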
# NQO1 = NQO1 (Homo sapiens, UniProt P15559); experiment: in vitro NQO1 CoQ1 oxidoreductase activity assay; format: biochemical; conditions: increasing concentrations of FSEN1
# Sequence of NQO1 (P15559 2-274 limits assumed): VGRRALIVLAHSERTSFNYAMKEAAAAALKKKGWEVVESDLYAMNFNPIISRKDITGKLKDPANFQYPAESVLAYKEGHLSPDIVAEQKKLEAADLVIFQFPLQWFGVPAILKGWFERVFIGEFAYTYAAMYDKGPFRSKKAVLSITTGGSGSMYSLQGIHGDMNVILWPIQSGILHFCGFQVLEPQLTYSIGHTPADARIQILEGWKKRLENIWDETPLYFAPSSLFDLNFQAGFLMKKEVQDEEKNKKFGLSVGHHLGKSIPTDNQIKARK
# purified mFSP1 = molecular target: T1, purified mFSP1 (Mus musculus, UniProt Q8BUE4); experiment: in vitro mFSP1 CoQ1 oxidoreductase activity assay; format: biochemical; conditions: 125 nM mFSP1
# T1 sequence (Q8BUE4 2-380 isoform Q8BUE4-2 limits assumed): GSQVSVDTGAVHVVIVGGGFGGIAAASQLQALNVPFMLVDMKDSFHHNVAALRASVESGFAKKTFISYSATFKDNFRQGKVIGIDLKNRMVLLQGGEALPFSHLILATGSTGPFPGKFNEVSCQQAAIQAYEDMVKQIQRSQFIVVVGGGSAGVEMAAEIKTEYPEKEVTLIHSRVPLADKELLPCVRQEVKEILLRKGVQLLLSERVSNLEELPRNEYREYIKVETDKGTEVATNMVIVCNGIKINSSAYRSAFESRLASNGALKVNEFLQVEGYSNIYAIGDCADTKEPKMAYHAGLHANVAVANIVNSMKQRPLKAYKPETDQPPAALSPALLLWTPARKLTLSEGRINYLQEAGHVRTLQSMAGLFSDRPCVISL
# Method in brief: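 Purified enzyme in PBS was shaken briefly with the test compound (DMSO) and preincubated 30 min at RT. A 2X NADH/CoQ1 mix started the reaction; final 400 μM CoQ1, 500 μM NADH, 0.01–20 μM compound. Mouse FSP1 was used at 125 nM to match the specific activity of 12.5 nM human FSP1. Absorbance at 355 nm was read every 2.5 min; percent activity was used for IC50.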
# FSP1 = molecular target: T2, FSP1 (Homo sapiens, UniProt Q9BRQ8); experiment: FSP1 enzyme kinetics; format: biochemical
# T2 sequence (Q9BRQ8 2-373 limits assumed): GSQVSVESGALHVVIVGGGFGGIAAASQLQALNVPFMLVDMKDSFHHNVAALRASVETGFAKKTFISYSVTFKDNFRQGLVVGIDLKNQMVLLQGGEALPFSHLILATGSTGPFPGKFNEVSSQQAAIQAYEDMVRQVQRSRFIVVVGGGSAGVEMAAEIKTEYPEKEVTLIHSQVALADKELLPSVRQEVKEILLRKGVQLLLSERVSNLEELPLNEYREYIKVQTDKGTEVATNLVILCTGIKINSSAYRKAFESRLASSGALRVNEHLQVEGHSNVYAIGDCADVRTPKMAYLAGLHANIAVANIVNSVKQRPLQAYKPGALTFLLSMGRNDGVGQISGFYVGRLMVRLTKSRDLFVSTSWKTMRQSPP
# Method in brief: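 His-tagged human FSP1 (expressed in E. coli, Ni-NTA purified) in PBS was preincubated 30 min at RT with the test compound. NADH series: 25 nM enzyme, 10 μM CoQ-coumarin, 1–50 μM NADH, 50–500 nM compound. CoQ-coumarin series: 6.25 nM enzyme, 1–30 μM CoQ-coumarin, 200 μM NADH, 12.5–125 nM compound. Fluorescence (Ex 405/Em 475 nm) read every 15 s at RT; three biological replicates; Vmax and Km by nonlinear regression.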
# [2] = system: FSP1^KO cells overexpressing mFSP1; experiment: RSL3-induced ferroptosis in FSP1 knockout cells overexpressing mouse FSP1; format: cell-based, human
# Method in brief: as §1
# H460^C Cas9 cells [3] = experiment: lipid peroxidation assay; format: cell-based, human; conditions: 1 μM FSEN1 with 200 nM RSL3
# Method in brief: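 Cells in 6-well plates were treated 5 h with 200 nM RSL3 ± 1 μM test compound. They were washed in DPBS with Ca/Mg, labelled with BODIPY 581/591 C11 and trypsinised. Green fluorescence was measured by flow cytometry (FITC channel, >10,000 cells). Mean ± SD of n=3; one-way ANOVA with Tukey's test.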
# A549 lung cancer cells = experiment: RSL3-induced cell death in A549 cells; format: cell-based, human; conditions: RSL3 with 1 μM FSEN1
# A375 melanoma cells = experiment: cell death in A375 cells; format: cell-based, human; conditions: 1 μM FSEN1
# Method in brief: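 Melanoma cells were treated with the test compound (1 μM), with 2 μM Fer-1 where indicated. Cell death was quantified as SYTOX Green-positive objects per mm2; mean ± SEM of two biological replicates.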
# [4] = in vivo pharmacokinetics in mice; set-up: species or system BALB/c mice; conditions: single 20 mg/kg I.P. dose
# Method in brief: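 Mice (20–25 g) were group-housed five per cage at 22°C on a 12 h light/dark cycle. Each received a single 20 mg/kg intraperitoneal dose in a vehicle containing 20% DMSO, 20% ethanol and 20% PEG40. Plasma Cmax and elimination half-life are reported as median (IQR), n=5.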
# [5] = metabolic stability in mouse liver microsomes; format: in vitro ADME; conditions: mouse liver microsomes 0.5 mg/mL, 2 μM FSEN1
# Method in brief: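 The test compound (2 μM) was incubated with 0.5 mg/mL mouse liver microsomes and 1.0 mM NADPH at 37°C, in triplicate, and sampled at 0, 5, 15, 30 and 45 min. Controls were no NADPH (negative) and 2 μM midazolam (positive). t1/2 = ln2/k; CLint = ln2/t1/2 × incubation volume/microsomal protein (μL/min/mg).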
molecule,measurement,setting,value
tocopherol,effect on cell death induced by co-treatment of FSEN1 and RSL3,H460^C Cas9 cells [1],blocked
same,effect on cell death induced by DHA and FSEN1 together,"H460^C Cas9 cells [1]; H460^C cells, 1 μM FSEN1",strongly suppressed
"Cc1ccc(-c2c(C#N)c(N)n3c(nc4ccccc43)c2C#N)cc1 [iFSP1, reference compound]","cell death, single agent",H460^C GPX4^KO cells,selectively triggered cell death
same,"cell death, single agent",H460^C Cas9 cells [1]; H460^C Cas9 cells,not in the H460^C Cas9 cells
"CCOC(=O)c1ccc(NC2CCCCC2)c(N)c1 [Fer-1, ferrostatin-1]",effect on cell death induced by co-treatment of FSEN1 and RSL3,H460^C Cas9 cells [1],blocked
same,effect on cell death induced by DHA and FSEN1 together,"H460^C Cas9 cells [1]; H460^C cells, 1 μM FSEN1",strongly suppressed
COC1=C(OC)C(=O)C(CCCCCCCCCCO)=C(C)C1=O [idebenone],effect on cell death induced by co-treatment of FSEN1 and RSL3,H460^C Cas9 cells [1],blocked
same,effect on cell death induced by DHA and FSEN1 together,"H460^C Cas9 cells [1]; H460^C cells, 1 μM FSEN1",strongly suppressed
CN1C(=O)NC(Cc2c[nH]c3c(Cl)cccc23)C1=O (centres unmarked) [Nec1s],effect on cell death induced by co-treatment of FSEN1 and RSL3,H460^C Cas9 cells [1],no effect
"C[C@H]1[C@@H](O)O[C@@H]2O[C@@]3(C)CC[C@H]4[C@H](C)CC[C@@H]1[C@@]24OO3 [DHA, dihydroartemisinin, reference compound]","cell death, single agent",H460^C Cas9 cells [1]; H460^C Cas9 cells,induced minimal amounts of ferroptosis on its own
same,"cell death, single agent",H460^C FSP1^KO cells; H460^C FSP1^KO cells,selectively induced cell death
COC(=O)C[C@H](NC(=O)[C@H](C)NC(=O)[C@@H](NC(=O)OCc1ccccc1)C(C)C)C(=O)CF [Z-VAD-FMK] (Cbz-Val-Ala-Asp(OMe)-CH2F),effect on cell death induced by co-treatment of FSEN1 and RSL3,H460^C Cas9 cells [1],no effect
"CC(=O)N(O)CCCCCNC(=O)CCC(=O)N(O)CCCCCNC(=O)CCC(=O)N(O)CCCCCN [DFO, deferoxamine]",effect on cell death induced by co-treatment of FSEN1 and RSL3,H460^C Cas9 cells [1],blocked
same,effect on cell death induced by DHA and FSEN1 together,"H460^C Cas9 cells [1]; H460^C cells, 1 μM FSEN1",completely suppressed
COc1ccc(N2CCN(Cc3cn4c(-c5ccc(Br)cc5)nnc4s3)CC2)cc1 [FSEN1],effect on CoQ oxidoreductase activity of NQO1,NQO1,no effect
same,effect on CoQ1 oxidoreductase activity of purified mFSP1,purified mFSP1,no effect
same,change in Kcat values,FSP1; as FSEN1 concentrations increased,decrease
same,mechanism of FSP1 inhibition,"FSP1; varied NADH and CoQ-coumarin, parallel Lineweaver-Burke slopes",uncompetitive inhibitor
same,EC50,"H460^C GPX4^KO cells; read-out: EC50 for triggering cell death, lethal fraction (AUC) over 24 hr",69.4 nM
same,sensitization to cell death induced by GPX4 inhibitors RSL3 and ML162,"H460^C Cas9 cells [1]; H460^C Cas9 cells, 1 μM FSEN1",sensitized
same,sensitization to cell death induced by DHA and FINO2,"H460^C Cas9 cells [1]; H460^C cells, 1 μM FSEN1",strongly sensitized
same,minimal dose that achieves maximal synergy for inducing ferroptosis,H460^C Cas9 cells [1]; H460^C Cas9 cells,0.55 µM
same,additional sensitization to DHA and FINO2 induced cell death,"H460^C FSP1^KO cells; FSP1^KO cells, 1 μM FSEN1",no additional sensitizing effect
same,effect on sensitivity to RSL3-induced cell death,"H460^C FSP1^KO cells; H460^C FSP1^KO cells, 1 μM FSEN1",did not result in any additional sensitization; also recorded: no effect
same,effect on ferroptosis sensitivity (RSL3),"[2]; FSP1^KO cells overexpressing mFSP1, 1 μM FSEN1",no effect
same,effect on sensitivity to RSL3,"[2]; FSP1^KO cells overexpressing mFSP1, FSEN1 up to 15 μM",no effect
same,lipid peroxidation (BODIPY C11),H460^C Cas9 cells [3],sensitized cells to lipid peroxidation
same,sensitizing effect on ferroptosis induction,A549 lung cancer cells,particularly large sensitizing effect
same,ferroptosis in the absence of an RSL3 co-treatment,A375 melanoma cells,induced a small amount of ferroptosis
same,median elimination half-life,"[4]; n=5, IQR 6.1 – 8.8",8.0 h
same,median maximum plasma concentration,"[4]; n=5, IQR 71.0–123.0",97.6 ng/mL
same,intrinsic clearance (CLint),[5],11.54 μL/min/mg protein
COC(=O)c1ccc([C@@H]2c3[nH]c4ccccc4c3C[C@@H](C(=O)OC)N2C(=O)CCl)cc1 [RSL3],"cell death, single agent",H460^C Cas9 cells [1]; H460^C Cas9 cells,not the H460^C Cas9 cells
same,minimal dose that achieves maximal synergy for inducing ferroptosis,H460^C Cas9 cells [1]; H460^C Cas9 cells,0.55 µM
same,"cell death, single agent",H460^C FSP1^KO cells; H460^C FSP1^KO cells,cytotoxic
